PfM18AAP inh – blocks P. falciparum M18 aspartyl aminopeptidase; recombinant PfM18AAP, H-Glu-NHMec fluorogenic cleavage; inhibition, % at 7.35 µM; 1.2% of 290,000 active;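 active = inhibition above the campaign mean inhibition over all tested compounds plus 3 SD, cut at about 28% in these data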;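 note: 0% = plate median of test compound wells and 100% = 2 mM ZnCl2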
VIM-2 inhibitor – inhibitors of Pseudomonas aeruginosa VIM-2 metallo-beta-lactamase | purified VIM-2, nitrocefin hydrolysis, epi-absorbance fluorescence | inhibition, % at 5.6 µM | 0.89% of 290,000 active;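 active = inhibition above the mean of all tested compounds plus 3 SD, cutoff set per screening run, cut at about 7.5% in these data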;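 note: red hydrolysis product quenches plate fluorescence so inhibitors raise well fluorescence; 0% = enzyme with DMSO and 100% = DMSO without enzyme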
CTSL1 counter – counter-screen for PFM18AAP inhibitors: inhibitors of F. hepatica cathepsin L1; recombinant F. hepatica cathepsin L1, Z-Leu-Arg-MCA fluorescence; inhibition, % at 5.96 µM; 0.49% of 300,000 active;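 active = inhibition above the mean of all tested compounds plus 3 SD, set per screening campaign, cut at about 17% in these data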;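 note: 0% = plate median of test compound wells and 100% = 1 µM Z-Phe-Ala-diazomethylketone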
IMP-1 inhibitor – blocks Pseudomonas aeruginosa IMP-1 metallo-beta-lactamase; purified IMP-1, nitrocefin hydrolysis, epi-absorbance fluorescence; inhibition, % at 5.6 µM; 0.45% of 290,000 active; AID 1556;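 active = inhibition above the mean plus 3 SD of all compounds in the same screening run, cut at about 4.5% in these data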;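 note: 0% = IMP-1 with DMSO and 100% = DMSO wells lacking enzyme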
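System: purified IMP-1; amount: IMP-1 0.2 nM before substrate addition; compound: single dose, 5.6 µM; times: 25 °C, 15 min preincubation, 25 min reaction; signal: Epi-absorbance via hydrolysed-nitrocefin quenching of white-plate fluorescence, 480/530 nm, EDTA stop; benchmarks: DMSO with and without IMP-1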
Numbers without * were called inactive; / = not tested or not shown. Rows were chosen to be rich in hits. Some 2.7% of all compounds tested hit in one or more screens of this group.

SMILES	PfM18AAP inh	VIM-2 inhibitor	CTSL1 counter	IMP-1 inhibitor
N#CCCN(NC1=NS(=O)(=O)c2ccccc21)C(=O)c1ccccc1Br	2	-2	-2	-3
O=C(Nc1ccc(Br)cc1)c1cc(-c2cccs2)on1	-1	-1	3	11*
O=C(Cc1ccc(O)cc1)NCCNC(=S)NCc1ccccc1	-17	1	25*	-3
CCn1c2ccccc2c2nnc(SCC(=O)N3CC(C)OC(C)C3)nc21 (stereo not given)	1	8.3*	3	-1
CC(C)n1nnnc1SCC(=O)NC1CCCC1	0	-2	-1	-3
NC(=O)c1sc2nc(-c3ccco3)ccc2c1N	13	11*	4	1
CCNc1nc(NCC)nc(OCCOC(C)=O)n1	-8	2	2	4.9*
CC(CCCC(C)(C)O)NC(=O)c1cc(COc2ccc3ncccc3c2)on1 (stereo not given)	0	-1	-4	0
CCCN(CCC)c1nc(C#N)nc(N(CCC)CCC)n1	-2	0	18*	-2
CC(=O)Oc1ccc(C(=O)Nc2cccc(-c3nnc(-c4ccco4)o3)c2)cc1	2	-3	-14	42*
O=C1CCCC(O)=C1N=Nc1ccc(C(=O)O)cc1	17	-3	3	-3
CCc1nnc(N/N=C/c2c(C)[nH]c3ccccc23)n1N	54*	0	3	-1
COC(=O)CSc1nc(N)c2c3c(sc2n1)CCCC3	28*	4	0	2
CCn1c(=O)n(CC)c2cc(N3CCCC3)c(NC(=O)c3ccc(C)cc3)cc21	28*	-2	1	-2
Cc1ccc2nc3c(cc(C#N)c(=N)n3Cc3cccnc3)c(=O)n2c1	5	-1	4	-3
Cc1ccccc1S(=O)(=O)Cc1ccc(C(=O)N(C)C2CCCCC2)o1	0	-2	-2	-1
CCn1cc(C(=O)NCCN(C)C)c(=O)c2cc(F)c(N3CCN(C)CC3)cc21	-8	12*	-1	-2
COc1ccc(-n2c(C)nnc2SCC(=O)Nc2ccccc2F)cc1	-6	0	-1	0
COc1ccc(NC(=O)CSc2nc3c(c(=O)n2-c2ccc(C)cc2)SCC3)c(OC)c1	-4	-1	3	-3
CCC(CC)c1nnc(NC(=O)CCNC(=O)c2ccccc2Cl)s1	0	1	-1	0
CCOC(=O)CCCCC(=O)c1[nH]c(=O)[nH]c1CSc1nnc2c3ccccc3n(C(C)C)c2n1	-4	-3	4	-4
CC1=C(C)C(=O)C(N2CCOCC2)=CC1=O	6	-3	/	-2
COc1ccc(C(=O)NC(=S)Nc2cccc3cc(O)ccc23)cc1OC	-3	0	2	4.5*
C/C(=N\Nc1nc(C(C)(C)C)cs1)c1ccccc1	8	-2	5	-1
Cc1cc(C(=O)c2cnc(/N=C/N(C)C)s2)cc(C)c1O	-7	1	7	-3
SMILES	PfM18AAP inh	VIM-2 inhibitor	CTSL1 counter	IMP-1 inhibitor
CCOc1ccc(C(=O)CN2CCN(S(=O)(=O)c3ccc(F)cc3)CC2)cc1	-5	-1	0	-2
CC(C)(C)NC(=O)COc1ccccc1C#N	1	-2	-4	-1
Cc1ccnc(N2C(=O)c3ccccc3C2O)c1 (stereo not given)	0	0	2	-3
Cc1cccc2sc(NC(=O)C3CC3)nc12	5	-2	/	-4
CCOC(=O)NC1(Nc2ccc(Cl)cn2)Oc2ccccc2O1	57*	0	/	-1
c1ccc(-c2nnc3sc(-c4ccncc4)nn23)cc1	3	9.0*	-2	-3
COC(=O)c1cc(Sc2cccc(Cl)c2Cl)ccn1	13	9.2*	-1	-2
CN(c1ccc(C(=O)N/N=C/c2cccc([N+](=O)[O-])c2)cc1)S(=O)(=O)c1ccccc1	-6	-4	-2	-4
CCOc1ccc(Nc2nc(Cc3nnc(SCC(=O)NCc4ccco4)n3CC)cs2)cc1	30*	-6	-4	-2
O=C(COC(=O)c1ccccc1F)Nc1cccnc1Cl	1	-1	-2	-2
C=CCn1cc(/C=N/NC(=O)COc2cccc3cccnc23)c2ccccc21	17	9.3*	1	2
FC(F)(F)c1ccc2c(c1)C1C=CCC1C(c1ccncc1)N2 (stereo not given)	18	-2	/	0
CN(C)c1nc(C#N)nc(N(C)C)n1	0	1	26*	-1
COc1ccc(Cn2c(C)nc3ccc([N+](=O)[O-])cc3c2=O)cc1	-2	-2	4	-3
O=C(c1cc2cccc([N+](=O)[O-])c2oc1=O)N1CCOCC1	-3	-1	29*	-3
COc1ccc(Cl)cc1Nc1nc(-c2sc(NC(=O)C(C)(C)C)nc2C)cs1	-3	-1	-3	18*
Cc1ccc(/C=C2/SC(=O)NC2=S)o1	26	4	/	5.3*
Nc1nc(-c2ccc3c(c2)OCCO3)c(CC(=O)O)s1	-3	2	/	9.9*
Cc1c(OC(C)C(=O)NCCCN2CCCC2=O)ccc2c3c(c(=O)oc12)CCCC3 (stereo not given)	3	10*	-2	0
CCN(CC)S(=O)(=O)c1ccc(C(=O)NC(C)(C)C)cc1	-16	2	-3	0
O=C(CCNC(=O)c1ccc(Cl)cc1)Nc1cccc(S(=O)(=O)N2CCCCCC2)c1	/	/	-12	/
CC(=O)N1N=C(c2ccc(Cl)cc2)CC1c1ccco1 (stereo not given)	0	9.9*	0	-1
CCOC(=O)c1cc(C#N)c(N2CCN(c3ccc(OC)cc3)CC2)[nH]c1=O	1	-1	4	-1
O=C(NN1C(=O)/C(=C/c2ccc(O)c(O)c2)SC1=S)c1ccccc1	65*	-4	34*	-10
O=C(NNc1ccccc1[N+](=O)[O-])NC1CCCCC1	16	1	2	-4
SMILES	PfM18AAP inh	VIM-2 inhibitor	CTSL1 counter	IMP-1 inhibitor
O=C(NNC(=O)c1ccc(Oc2ccc(C3SCCS3)cc2)o1)c1ccc(Cl)cc1	7	-1	0	5.2*
Cc1cc(=O)oc2c(C)c(OC(C)C(=O)NCCN3CCOCC3)ccc12 (stereo not given)	5	2	3	-3
CN(C(=O)CSc1ncnc2scc(-c3ccccc3)c12)C1CCS(=O)(=O)C1 (stereo not given)	2	-2	17*	-2
COc1cc(/C(C)=N\NC(N)=S)cc(OC)c1OC	9	-5	18*	-3
CCOc1cccc(N(C(=O)CNC(=O)c2ccco2)C(C(=O)NCC2CCCO2)c2ccccc2)c1 (stereo not given)	1	1	1	0
COc1ccc2oc(C(=O)c3ccccc3)c(NC(=O)CN3CCN(C)CC3)c2c1	9	9.2*	2	-2
Cc1nnc(SCC(=O)N2N=C(c3ccc(Cl)cc3)CC2c2ccco2)[nH]c1=O (stereo not given)	9	-2	-1	-1
